Activity calls are given as the source filed them. The rule behind the calls is not given here.
Key:
T47D = experiment: Inhibition of 1,10-phenanthroline-induced VEGF protein secretion in human T47D cells at 10 uM after 16 hrs by ELISA; type: functional, cell-based
How it was run: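 T47D cells stimulated with 1,10-phenanthroline, compound at 10 μM; secreted VEGF in conditioned media by ELISA, normalized to cell-lysate protein.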

[1] = DPPH radical scavenging activity relative to Trolox; type: functional; set-up: concentration or dose not given beside the values
How it was run: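 Compounds were made up as DMSO stocks and diluted in isopropanol to a final 10 μM. Each was mixed with DPPH in isopropanol at 10 μM or 30 μM DPPH, and absorbance was read at 515 nm. Scavenging was calculated as [1 − OD515(compound)/OD515(control)] × 100, then expressed as a percentage of Trolox activity. One experiment was run in triplicate.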

MOLT-4 = experiment: Growth inhibition of human MOLT4 cells; type: functional
SR = experiment: Growth inhibition of human SR cells; type: functional
A549 = experiment: Growth inhibition of human A549 cells; type: functional
EKVX = experiment: Growth inhibition of human EKVX cells; type: functional
HOP-92 = experiment: Growth inhibition of human HOP92 cells; type: functional
NCI-H322M = experiment: Growth inhibition of human NCI-H322M cells; type: functional
NCI-H460 = experiment: Growth inhibition of human NCI-H460 cells; type: functional
COLO 205 = experiment: Growth inhibition of human COLO205 cells; type: functional
HCT-15 = experiment: Growth inhibition of human HCT15 cells; type: functional
SW-620 = experiment: Growth inhibition of human SW620 cells; type: functional
SF-268 = experiment: Growth inhibition of human SF268 cells; type: functional
SF-539 = experiment: Growth inhibition of human SF539 cells; type: functional
SNB-19 = experiment: Growth inhibition of human SNB19 cells; type: functional
SNB-75 = experiment: Growth inhibition of human SNB75 cells; type: functional
LOX IMVI = experiment: Growth inhibition of human LOXIMVI cells; type: functional
SK-MEL-2 = experiment: Growth inhibition of human SK-MEL2 cells; type: functional
SK-MEL-5 = experiment: Growth inhibition of human SK-MEL5 cells; type: functional
UACC-257 = experiment: Growth inhibition of human UACC257 cells; type: functional
[2] = read-out: Log LC50 (the source's name) (converted)

SMILES: CCCc1cc(=O)c2c(OC)c3c(OC)cc(O)c(Oc4c(O)cc(OC)c5c(OC)c6c(=O)cc(CCC)oc6cc45)c3cc2o1
- Activity (T47D): inactive
- Activity [1]: 40%
- GI50 (MOLT-4): 3.24 µM
- CC50 (MOLT-4; [2]): 97.7 µM
- TGI (MOLT-4; read-out: Log TGI (converted)): 11.5 µM
- GI50 (SR): 2.88 µM
- CC50 (SR; [2]): 77.6 µM
- TGI (SR; read-out: Log TGI (converted)): 7.08 µM
- GI50 (A549): 11.2 µM
- CC50 (A549; [2]): 72.4 µM
- TGI (A549; read-out: Log TGI (converted)): 28.8 µM
- GI50 (EKVX): 4.37 µM
- CC50 (EKVX; [2]): 44.7 µM
- TGI (EKVX; read-out: Log TGI (converted)): 16.6 µM
- GI50 (HOP-92): 2.14 µM
- CC50 (HOP-92; [2]): 50.1 µM
- TGI (HOP-92; read-out: Log TGI (converted)): 13.8 µM
- GI50 (NCI-H322M): 13.5 µM
- CC50 (NCI-H322M; [2]): 55 µM
- TGI (NCI-H322M; read-out: Log TGI (converted)): 27.5 µM
- GI50 (NCI-H460): 10.7 µM
- CC50 (NCI-H460; [2]): 89.1 µM
- TGI (NCI-H460; read-out: Log TGI (converted)): 30.9 µM
- GI50 (COLO 205): 10 µM
- CC50 (COLO 205; [2]): 57.5 µM
- TGI (COLO 205; read-out: Log TGI (converted)): 24 µM
- GI50 (HCT-15): 7.41 µM
- CC50 (HCT-15; [2]): 47.9 µM
- TGI (HCT-15; read-out: Log TGI (converted)): 20.4 µM
- GI50 (SW-620): 11.5 µM
- CC50 (SW-620; [2]): 61.7 µM
- TGI (SW-620; read-out: Log TGI (converted)): 26.3 µM
- GI50 (SF-268): 12.6 µM
- LC50 (SF-268): 66.1 µM
- TGI (SF-268; read-out: Log TGI (converted)): 28.8 µM
- GI50 (SF-539): 11.2 µM
- LC50 (SF-539): 50.1 µM
- TGI (SF-539; read-out: Log TGI (converted)): 23.4 µM
- GI50 (SNB-19): 15.8 µM
- LC50 (SNB-19): 55 µM
- TGI (SNB-19; read-out: Log TGI (converted)): 29.5 µM
- GI50 (SNB-75): 2.95 µM
- LC50 (SNB-75): 30.2 µM
- TGI (SNB-75; read-out: Log TGI (converted)): 8.71 µM
- GI50 (LOX IMVI): 3.47 µM
- LC50 (LOX IMVI): 41.7 µM
- TGI (LOX IMVI; read-out: Log TGI (converted)): 11.5 µM
- GI50 (SK-MEL-2): 10.7 µM
- LC50 (SK-MEL-2): 61.7 µM
- TGI (SK-MEL-2; read-out: Log TGI (converted)): 25.7 µM
- GI50 (SK-MEL-5): 2.09 µM
- LC50 (SK-MEL-5): 7.08 µM
- TGI (SK-MEL-5; read-out: Log TGI (converted)): 3.8 µM
- GI50 (UACC-257): 3.8 µM

— ChEMBL document CHEMBL1141286, “Benzochromenones from the marine crinoid Comantheria rotula inhibit hypoxia-inducible factor-1 (HIF-1) in cell-based reporter assays and differentially suppress the growth of certain tumor cell lines” (J Nat Prod, 2007)
